Measurements reported in ChEMBL document CHEMBL4400579, “Antibacterial Strategy against H. pylori: Inhibition of the Radical SAM Enzyme MqnE in Menaquinone Biosynthesis” (ACS Med Chem Lett, 2019).
Activity calls are given as the source filed them. The rule behind the calls is not given here.

Tests used:
[1] = target: T1, Aminodeoxyfutalosine synthase (Thermus thermophilus (strain HB8 / ATCC 27634 / DSM 579), UniProt Q5SK48); assay: Inhibition of N-terminal His6-tagged Thermus thermophilus HB8 MqnE expressed in Escherichia coli BL21 (DE3) co-expressing [4Fe-4S]2+ cluster using 3-(1-carboxyvinyloxy)benzoic acid as substrate preincubated for 15 mins in presence of SAM and substrate followed by Ti(3+)citrate addition and measured by discontinuous HPLC analysis
T1 sequence (Q5SK48 whole entry): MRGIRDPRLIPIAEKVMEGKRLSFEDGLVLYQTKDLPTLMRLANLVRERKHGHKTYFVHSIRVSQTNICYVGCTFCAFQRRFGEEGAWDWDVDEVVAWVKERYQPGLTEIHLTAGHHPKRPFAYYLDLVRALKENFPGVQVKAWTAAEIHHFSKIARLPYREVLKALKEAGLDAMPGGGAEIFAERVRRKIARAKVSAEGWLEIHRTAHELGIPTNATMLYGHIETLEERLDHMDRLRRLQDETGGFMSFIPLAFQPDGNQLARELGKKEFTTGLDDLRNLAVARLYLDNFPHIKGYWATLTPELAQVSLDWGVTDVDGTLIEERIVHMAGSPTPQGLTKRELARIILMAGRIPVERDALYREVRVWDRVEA
Outline: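 [4Fe-4S]2+-reconstituted T. thermophilus MqnE preincubated with a range of inhibitor concentrations plus excess SAM and substrate 1. Reaction started by reducing the enzyme with Ti(III) citrate. Aminofutalosine formation followed by discontinuous HPLC. Normalized relative initial rates plotted against inhibitor concentration to give IC50. Where IC50 fell within 5-fold of enzyme concentration, Ki fitted with the Morrison tight-binding equation.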

[2] = target: T2, Aminodeoxyfutalosine synthase (Thermus thermophilus (strain HB8 / ATCC 27634 / DSM 579)) (UniProt Q5SK48); assay: Reversible inhibition of N-terminal His6-tagged Thermus thermophilus HB8 MqnE expressed in Escherichia coli BL21 (DE3) co-expressing [4Fe-4S]2+ cluster assessed as restoration of enzyme activity at 2 mM using 3-(1-carboxyvinyloxy)benzoic acid as substrate preincubated for 1 hr in presence of SAM, substrate and Ti(3+)citrate followed by compound washout and subsequent addition of SAM, substrate and Ti(3+)citrate measured after 1 hr by HPLC analysis
T2 sequence (whole entry): T1 sequence (Q5SK48 whole entry)
Outline: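 Reversibility test: MqnE preincubated with inhibitor for 1 h, inhibitor then removed by gel filtration, and enzyme activity compared for restoration.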

[3] = Antibacterial activity against Campylobacter jejuni ATCC 33560 AS-83-79 measured after 16.4 hrs; type: functional, Campylobacter jejuni subsp. jejuni
Outline: (§1)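 Bacterial growth inhibition measured by 96-well plate liquid culture. IC50 values taken as reported for each organism.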

Helicobacter pylori = assay: Antibacterial activity against Helicobacter pylori 26695 ATCC 700392 measured after 72 hrs; type: functional, organism-based; details: 26695 ATCC 700392, 72 h; outline: as §1

Row | SMILES | IC50 [1] | Ki [1] | inhibition [2] | IC50 [3] | IC50 (Helicobacter pylori)
1 | C=C(Cc1cccc(C(=O)O)c1)C(=O)O | 38.7 µM | 3.1 µM | Active | 13.6 µM | 1.8 µM
2 | CCCCSC[C@H]1CN(Cc2c[nH]c3c(N)ncnc23)C[C@@H]1O | – | – | – | 1.4 µM | 0.012 µM
3 | CN[C@@H]1[C@@H](O)[C@@H](O[C@@H]2[C@@H](O)[C@H](O[C@H]3O[C@H]([C@@H](C)N)CC[C@H]3N)[C@@H](N)C[C@H]2N)OC[C@]1(C)O [GENTAMICIN C2] | – | – | – | 1.9 µM | 0.26 µM
4 | Nc1ncnc2c1ncn2[C@@H]1O[C@H](CCC(Cc2cccc(C(=O)O)c2)C(=O)O)[C@@H](O)[C@H]1O (some centres not stated) | 839 µM | – | – | 83.3 µM | 16.1 µM
